Data taken from publication PMC9115729 (Bioorganic & medicinal chemistry, 2020).

Tests used:
[1] = test system: GLS; settings: read-out: GLS inhibition IC50; literature value; cited from earlier work
[2] = biological target: T1, human kidney-type glutaminase (hKGA124-669) (Homo sapiens, UniProt O94925); assay: in vitro GLS assay with L-[3H]-glutamine as substrate; type: biochemical; settings: for GLS inhibitory potency in words: comparison with compounds 8 and 3a
T1 sequence (O94925 124-669): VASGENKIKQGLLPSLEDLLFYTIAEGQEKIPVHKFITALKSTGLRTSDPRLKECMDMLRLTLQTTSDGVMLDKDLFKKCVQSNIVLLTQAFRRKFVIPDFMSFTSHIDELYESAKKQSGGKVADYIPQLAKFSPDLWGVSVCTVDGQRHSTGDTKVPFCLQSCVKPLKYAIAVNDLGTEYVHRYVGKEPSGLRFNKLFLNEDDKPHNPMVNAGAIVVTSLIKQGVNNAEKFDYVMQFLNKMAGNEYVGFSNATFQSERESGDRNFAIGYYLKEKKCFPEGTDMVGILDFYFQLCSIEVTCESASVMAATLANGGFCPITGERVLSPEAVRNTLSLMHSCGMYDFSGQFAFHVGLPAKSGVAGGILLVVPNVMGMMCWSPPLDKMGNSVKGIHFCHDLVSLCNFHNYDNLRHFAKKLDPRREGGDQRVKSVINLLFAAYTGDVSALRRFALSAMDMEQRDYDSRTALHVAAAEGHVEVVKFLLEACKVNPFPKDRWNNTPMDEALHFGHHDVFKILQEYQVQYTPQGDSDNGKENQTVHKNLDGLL

[3] = type: physicochemical; settings: final concentrations of 1-10 μM
[4] = Aqueous solubility by the shake flask method; type: physicochemical; settings: PBS buffer, 37 °C, pH 7.4, aqueous buffer, thermodynamic from solid
Summary of the method: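 Test compound added to PBS (pH 7.4) at 5 mg/mL and shaken at 1000 rpm for 24 h at 37 °C to reach saturation. The solution was then passed through a 0.45 μm PTFE filter and the filtrate diluted. Concentration was quantified by UHPLC–Orbitrap MS on a C18 column (35 °C) with a 0.1% formic acid water/acetonitrile gradient, against a 5-10000 nM calibration curve.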

Structure (SMILES)	GLS inhibitory potency in words [2]	also measured
O=C(Cc1ccccc1)Nc1nnc(CSCc2nnc(NC(=O)Cc3ccccc3)s2)s1 [Compound 2b, N,N’-(5,5’-Thiobis(methylene)bis(1,3,4-thiadiazole-5,2-diyl))bis(2-phenylacetamide), reference compound]	negligible activity	IC50 [1]: > 20 µM; GLS inhibitory activity ([2]; at concentrations up to 100 μM): no inhibitory activity
O=C(Cc1ccccc1)Nc1nnc(CCSc2nnc(NC(=O)Cc3ccccc3)s2)s1 [Compound 3a, 2-Phenyl-N-(5-(2-(5-(2-phenylacetamido)-1,3,4-thiadiazol-2-yl)ethylthio)-1,3,4-thiadiazol-2-yl)acetamide]	–	behaviour on addition of stock solution to cell culture media [3]: precipitation
Nc1nnc(CCSc2ccc(NC(=O)Cc3ccccc3)nn2)s1 [Compound 18, N-(6-(2-(5-Amino-1,3,4-thiadiazol-2-yl)ethylthio)pyridazin-3-yl)-2-phenylacetamide]	substantially weaker potency	–
O=C(Cc1ccccc1)Nc1ccc(SCCc2nnc(NC(=O)Cc3ccccc3)s2)nn1 [Compound 19, 2-Phenyl-N-(6-(2-(5-(2-phenylacetamido)-1,3,4-thiadiazol-2-yl)ethylthio)pyridazin-3-yl)acetamide]	substantially weaker potency	–
Nc1nnc(SCCc2ccc(NC(=O)Cc3ccccc3)nn2)s1 [Compound 24, N-(6-(2-(5-Amino-1,3,4-thiadiazol-2-ylthio)ethyl)pyridazin-3-yl)-2-phenylacetamide]	comparable	–
O=C(Cc1ccccc1)Nc1ccc(CCSc2nnc(NC(=O)Cc3ccccc3)s2)nn1 [Compound 25, 2-Phenyl-N-(6-(2-(5-(2-phenylacetamido)-1,3,4-thiadiazol-2-ylthio)ethyl)pyridazin-3-yl)acetamide]	comparable	solubility at 24 h [4]: < 1 µM
